This note sets out measurements from ChEMBL document CHEMBL1153573, “Synthesis of a series of N6-substituted adenosines with activity against trypanosomatid parasites” (Eur J Med Chem, 2009).

The experiment deals with Trypanosoma brucei rhodesiense. The experiment in a line: Antitrypanosomal activity against Trypanosoma brucei rhodesiense STIB 900 after 72 hrs by alamar blue based microplate assay. Type of experiment: functional, organism-based. Conditions: STIB 900, 72 h. In a few lines: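 Bloodstream-form T. b. rhodesiense STIB 900, 10⁴ per well, in minimum essential medium with 2-mercaptoethanol and 15% heat-inactivated horse serum. Serial dilutions spanning […]. Incubated 37 °C, 5% CO₂, 72 h. Resazurin (Alamar Blue) then added and incubation continued. Fluorescence read at ex 536/em 588 nm as percent of control, IC50 calculated. Melarsoprol standard.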

The molecule `O=C(CCCc1ccccc1)NCCOCCNc1ncnc2c1ncn2[C@@H]1O[C@H](CO)[C@@H](O)[C@H]1O` showed an IC50 of 4 µM.

For `O=C(NCCOCCNc1ncnc2c1ncn2[C@@H]1O[C@H](CO)[C@@H](O)[C@H]1O)c1ccc(F)c(F)c1`, inhibition was half-maximal at 167 µM (IC50).

For the molecule `O=C(NCCOCCNc1ncnc2c1ncn2[C@@H]1O[C@H](CO)[C@@H](O)[C@H]1O)C(c1ccccc1)c1ccccc1`, the IC50 came to 85.9 µM.

Molecule `O=C(CCCOc1ccccc1)NCCOCCNc1ncnc2c1ncn2[C@@H]1O[C@H](CO)[C@@H](O)[C@H]1O` gave an IC50 of 3.4 µM.

Take `O=C(NCCOCCNc1ncnc2c1ncn2[C@@H]1O[C@H](CO)[C@@H](O)[C@H]1O)c1ccc(Oc2ccccc2)cc1`: the midpoint of inhibition, the IC50, lay at 10 µM.

In the case of `O=C(Cc1cccc2ccccc12)NCCOCCNc1ncnc2c1ncn2[C@@H]1O[C@H](CO)[C@@H](O)[C@H]1O`, the half-maximal inhibitory concentration (IC50) is greater than 170 µM.

In turn, `COc1ccc(CC(=O)NCCOCCNc2ncnc3c2ncn3[C@@H]2O[C@H](CO)[C@@H](O)[C@H]2O)cc1OC` gave an IC50 of 9.2 µM.

`COc1ccc(C(=O)NCCOCCNc2ncnc3c2ncn3[C@@H]2O[C@H](CO)[C@@H](O)[C@H]2O)cc1OC` showed a 50% inhibitory concentration (IC50) greater than 170 µM.

`COc1cccc(CC(=O)NCCOCCNc2ncnc3c2ncn3[C@@H]2O[C@H](CO)[C@@H](O)[C@H]2O)c1` registered an IC50 of 132 µM.

`O=C(CCCc1c[nH]c2ccccc12)NCCOCCNc1ncnc2c1ncn2[C@@H]1O[C@H](CO)[C@@H](O)[C@H]1O` showed a half-inhibitory concentration (IC50) of 37.6 µM.

Regarding `O=C(NCCOCCNc1ncnc2c1ncn2[C@@H]1O[C@H](CO)[C@@H](O)[C@H]1O)c1cccc(F)c1`, the IC50 came to 13.6 µM.

For `CC(=O)Nc1ccc(C(=O)NCCOCCNc2ncnc3c2ncn3[C@@H]2O[C@H](CO)[C@@H](O)[C@H]2O)cc1`, the half-maximal inhibitory concentration (IC50) was 132 µM.

As to `O=C(Cc1c(Cl)cccc1Cl)NCCOCCNc1ncnc2c1ncn2[C@@H]1O[C@H](CO)[C@@H](O)[C@H]1O`, the concentration for half-maximal inhibition (IC50) came to 49.7 µM.

On to `CC(C)=CC(=O)NCCOCCNc1ncnc2c1ncn2[C@@H]1O[C@H](CO)[C@@H](O)[C@H]1O`, for which the 50% inhibitory concentration (IC50) was determined as 125 µM.

For `O=C(CCCc1ccc([N+](=O)[O-])cc1)NCCOCCNc1ncnc2c1ncn2[C@@H]1O[C@H](CO)[C@@H](O)[C@H]1O`, the IC50 is 88.7 µM.
